Among the data in ChEMBL document CHEMBL1821704, “Diarylheptanoids from Curcuma kwangsiensis and their inhibitory activity on nitric oxide production in lipopolysaccharide-activated macrophages” (Bioorg Med Chem Lett, 2011) are Activity and IC50 values, retold here.

In data set [1] the test system is RAW264.7. Briefly: Cytotoxicity against mouse RAW264.7 cells at 100 uM after 24 hrs by MTT assay. The following applies: raw264.7, 24 h. In kind it is cell-based. For orientation: Tetrazolium assays rely on reduction of a dye to a coloured formazan, in cell work by metabolically active cells.
Data set [2] relates to RAW264.7. Briefly: Inhibition of LPS-induced nitric oxide production in mouse RAW264.7 cells after 24 hrs by Griess reaction based spectrophotometry. It is filed as functional, cell-based. The following applies: RAW264.7, 24 h. The gist of the method: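 Cells plated at 1 × 10⁵ cells/well and stimulated with LPS, with or without compound, for 24 h at 37 °C. Nitrite was read at 550 nm against a sodium nitrite standard curve. Triplicate wells; mean SD of three independent experiments.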
In general terms: Nitrite, measured by Griess reagent, commonly stands in for NO production.

The structures appear in SMILES notation.

`COc1cc(CC[C@@H](O)C[C@@H](O)CCc2ccc(O)cc2)cc(O)c1O` (relative stereo): the Activity result in the data set with RAW264.7 [1] is “Toxic”. This compound also came in with an IC50 in the data set with RAW264.7 [2] of 2.41 µM. For `Oc1ccc(CC[C@H](O)C[C@H](O)CCc2ccc(O)c(O)c2)cc1` (relative stereo), in the data set on RAW264.7 [1], the Activity entry was “Toxic”. The compound further returned an IC50 with RAW264.7 [2] of 3.13 µM. For the compound `CC(=O)O[C@@H](CCc1ccc(O)c(O)c1)C[C@@H](O)CCc1ccc(O)cc1`, the Activity entry in the data set with RAW264.7 [1] is “Toxic”. In the data set on RAW264.7 [2], this compound registered an IC50 of 9.52 µM.

Consider `CC(=O)O[C@H](CCc1ccc(O)c(O)c1)C[C@H](O)CCc1ccc(O)cc1`, for which, in the data set on RAW264.7 [1], the Activity result was “Toxic”. The half-inhibitory concentration (IC50) in the data set with RAW264.7 [2] was 9.52 µM. `Oc1ccc(CC[C@@H](O)C[C@@H](O)CCc2ccc(O)cc2)cc1`: in the data set on RAW264.7 [1], the Activity result is “Non-toxic”. In addition, the IC50 with RAW264.7 [2] is > 100 µM. For the compound `COc1cc(CC[C@@H](O)C[C@H](O)CCc2ccc(O)c(O)c2)ccc1O`, the Activity result with RAW264.7 [1] is “Non-toxic”. Besides, in the data set with RAW264.7 [2], the IC50 worked out at 25.8 µM.

As for `CC(=O)O[C@H](CCc1ccc(O)c(O)c1)C[C@@H](CCc1ccc(O)c(O)c1)OC(C)=O`, the Activity result in the data set with RAW264.7 [1] was “Toxic”. In the data set on RAW264.7 [2], the IC50 is 7.98 µM.

On to `COc1ccc2c(c1)c(CC(=O)O)c(C)n2C(=O)c1ccc(Cl)cc1` [INDOMETHACIN], for which the Activity entry with RAW264.7 [1] is recorded as “Non-toxic”.

Take `COc1cc(CCC(=O)C[C@@H](O)CCc2ccc(O)c(O)c2)ccc1O`: the Activity result with RAW264.7 [1] is “Toxic”. Moreover, it took 9.37 µM to reach half-maximal inhibition in the data set with RAW264.7 [2] (IC50).

In the case of `O=C(CCc1ccc(O)cc1)C[C@@H](O)CCc1ccc(O)c(O)c1`, the Activity entry in the data set on RAW264.7 [1] is “Non-toxic”. In the data set with RAW264.7 [2], this compound gave an IC50 of 82.8 µM. In the same order, the values of `CC(=O)O[C@H](CCc1ccc(O)c(O)c1)C[C@H](O)CCc1ccc(O)c(O)c1` are “Toxic” and 35.5 µM. On the same counts, the results for `CC(=O)O[C@H](CCc1ccc(O)cc1)C[C@H](O)CCc1ccc(O)cc1` are “Non-toxic” and 32 µM.

Regarding `O=C(CCc1ccc(O)cc1)C[C@@H](O)CCc1ccccc1`, the Activity entry in the data set with RAW264.7 [1] was “Non-toxic”. In the data set on RAW264.7 [2], this compound came in with an IC50 of 75.7 µM. For `CC(=O)O[C@H](CCc1ccc(O)cc1)C[C@@H](CCc1ccc(O)c(O)c1)OC(C)=O`, the Activity entry with RAW264.7 [1] is listed as “Non-toxic”. The compound also came in with an IC50 with RAW264.7 [2] of 10.7 µM.

In the case of `Oc1ccc(CC[C@@H](O)C[C@H](O)CCc2ccc(O)c(O)c2)cc1`, in the data set on RAW264.7 [1], the Activity result is given as “Non-toxic”. This compound also returned an IC50 in the data set on RAW264.7 [2] of 11.5 µM.

For the compound `Oc1ccc(CC[C@@H](O)C[C@H](O)CCc2ccc(O)cc2)cc1` [(+)-HANNOKINOL], the Activity entry in the data set on RAW264.7 [1] is given as “Non-toxic”. Moreover, the IC50 with RAW264.7 [2] is > 100 µM.

As to `C[C@]12CCC(=O)C=C1CC[C@@H]1[C@@H]2[C@@H](O)C[C@@]2(C)[C@H]1CC[C@]2(O)C(=O)CO` [HYDROCORTISONE], in the data set on RAW264.7 [1], the Activity result was “Non-toxic”.

Take `COc1cc(CC[C@@H](O)C[C@@H](O)CCc2ccc(O)cc2)ccc1O` (relative stereo): the Activity entry with RAW264.7 [1] is “Non-toxic”. In the data set with RAW264.7 [2], this compound registered an IC50 of 2.81 µM. Regarding `COc1cc(CCC(=O)C[C@@H](O)CCc2ccc(O)cc2)ccc1O`, in the data set with RAW264.7 [1], the Activity entry was “Non-toxic”. In the data set with RAW264.7 [2], this compound yielded an IC50 of 37.5 µM.

The term IC50 denotes the concentration at which inhibition is half-maximal. A high value points to a need for much substance.
